In ChEMBL document CHEMBL3286367, “Synthesis of new class of spirocarbocycle derivatives by multicomponent domino reaction and their evaluation for antimicrobial, anticancer activity and molecular docking studies” (2014):
Converted amounts (≈) assume the structure as drawn. The source made the active and inactive calls. No cut-off for these calls is given here.

How the values were obtained:
[1] = system: Staphylococcus epidermidis; assay: Antimicrobial activity against Staphylococcus epidermidis MTCC 3615 assessed as zone of inhibition at 1 mg/disc after 24 hrs incubation by disc diffusion assay; assay type: functional
How it was run: (§1)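 Inocula grown in Mueller Hinton broth for 24 h at 37 °C and swabbed onto Mueller Hinton agar. Discs carried 1 mg compound each and stood 30 min at room temperature before 24 h incubation at 37 °C. Solvent as negative control. Inhibition zones recorded in mm; experiment done twice.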

[2] = system: Staphylococcus aureus; assay: Antimicrobial activity against Staphylococcus aureus MTCC 96 assessed as zone of inhibition at 1 mg/disc after 24 hrs incubation by disc diffusion assay; assay type: functional; how it was run: as §1
[3] = system: Staphylococcus aureus; assay: Antimicrobial activity against methicillin-resistant Staphylococcus aureus assessed as zone of inhibition at 1 mg/disc after 24 hrs incubation by disc diffusion assay; assay type: functional
How it was run: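 Inoculum grown in Mueller Hinton broth 24 h at 37°C, swabbed onto Mueller Hinton agar and dried 10 min. Discs loaded at 1 mg/disc, then 30 min at room temperature for diffusion. Plates incubated 24 h at 37°C. Solvent negative control; streptomycin positive control. Zone of inhibition read in mm; experiment done twice.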

[4] = system: Micrococcus luteus; assay: Antimicrobial activity against Micrococcus luteus MTCC 106 assessed as zone of inhibition at 1 mg/disc after 24 hrs incubation by disc diffusion assay; assay type: functional; how it was run: as §1
[5] = system: Klebsiella aerogenes; assay: Antimicrobial activity against Enterobacter aerogenes MTCC 111 assessed as zone of inhibition at 1 mg/disc after 24 hrs incubation by disc diffusion assay; assay type: functional; how it was run: as §1
[6] = system: Salmonella typhimurium; assay: Antimicrobial activity against Salmonella typhimurium MTCC 1251 assessed as zone of inhibition at 1 mg/disc after 24 hrs incubation by disc diffusion assay; assay type: functional, Salmonella enterica subsp. enterica serovar Typhimurium; how it was run: as §1
[7] = system: Klebsiella pneumoniae; assay: Antimicrobial activity against Klebsiella pneumonia MTCC 109 assessed as zone of inhibition at 1 mg/disc after 24 hrs incubation by disc diffusion assay; assay type: functional; how it was run: as §1
[8] = system: Proteus vulgaris; assay: Antimicrobial activity against Proteus vulgaris MTCC 1771 assessed as zone of inhibition at 1 mg/disc after 24 hrs incubation by disc diffusion assay; assay type: functional; how it was run: as §1
[9] = system: Shigella flexneri; assay: Antimicrobial activity against Shigella flexneri MTCC 1457 assessed as zone of inhibition at 1 mg/disc after 24 hrs incubation by disc diffusion assay; assay type: functional; how it was run: as §1
[10] = system: Candida albicans; assay: Antifungal activity against Candida albicans MTCC 227 assessed as zone of inhibition at 1 mg/disc after 48 hrs incubation by disc diffusion assay; assay type: functional
How it was run: (§2)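 Disc diffusion on Mueller Hinton agar with swabbed cultures, 1 mg compound per disc. Discs stood 30 min at room temperature for diffusion, then plates incubated 48 h at 28 °C. Solvent as negative control. Yeast pre-grown in Sabouraud dextrose broth at 28 °C for 48-72 h; filamentous fungal spores came from SDA slants grown 10 days at 28 °C. Zone diameters in mm; run twice.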

[11] = system: Malassezia pachydermatis; assay: Antifungal activity against Malassezia pachydermatis assessed as zone of inhibition at 1 mg/disc after 48 hrs incubation by disc diffusion assay; assay type: functional; how it was run: as §2
[12] = system: Staphylococcus aureus; assay: Antimicrobial activity against Staphylococcus aureus MTCC 96 assessed as absence of visible growth after 48 to 72 hrs; assay type: functional
[13] = system: Staphylococcus aureus; assay: Antimicrobial activity against methicillin-resistant Staphylococcus aureus assessed as absence of visible growth after 48 to 72 hrs; assay type: functional
How it was run: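 Broth two-fold serial dilution in 96-well plates, 1000 to 7.81 µg/mL, compound dissolved in DMSO (2%). Inoculum grown in Mueller Hinton broth 24 h at 37°C. Streptomycin positive control. 5 µl of tested broth plated on MHA; MIC is the lowest concentration inhibiting visible growth on agar.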

[14] = system: Micrococcus luteus; assay: Antimicrobial activity against Micrococcus luteus MTCC 106 assessed as absence of visible growth after 48 to 72 hrs; assay type: functional
[15] = system: Klebsiella aerogenes; assay: Antimicrobial activity against Enterobacter aerogenes MTCC 111 assessed as absence of visible growth after 48 to 72 hrs; assay type: functional
[16] = system: Salmonella typhimurium; assay: Antimicrobial activity against Salmonella typhimurium MTCC 1251 assessed as absence of visible growth after 48 to 72 hrs; assay type: functional, Salmonella enterica subsp. enterica serovar Typhimurium; settings: Salmonella enterica
[17] = system: Proteus vulgaris; assay: Antimicrobial activity against Proteus vulgaris MTCC 1771 assessed as absence of visible growth after 48 to 72 hrs; assay type: functional
[18] = system: A549; assay: Anticancer activity against human A549 cells assessed as cell growth inhibition at 5 ug/ml by MTT assay; assay type: functional; settings: read-out: GI
How it was run: (§3)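 A549 cells kept in DMEM with 10% FBS, 2 mM L-glutamine, penicillin/streptomycin, pH 7.2. Seeded at 5000 cells/well in medium with compound at 5–50 µg/mL. Grown at 37 °C, 5% CO2. Medium then replaced by 1 mg/mL MTT for 4 h and formazan dissolved in DMSO. Absorbance read at 540 nm; three replicate experiments.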

[19] = system: A549; assay: Anticancer activity against human A549 cells assessed as cell growth inhibition at 10 ug/ml by MTT assay; assay type: functional; settings: read-out: GI; how it was run: as §3
[20] = system: A549; assay: Anticancer activity against human A549 cells assessed as cell growth inhibition at 20 ug/ml by MTT assay; assay type: functional; settings: read-out: GI; how it was run: as §3
[21] = system: A549; assay: Anticancer activity against human A549 cells assessed as cell growth inhibition at 30 ug/ml by MTT assay; assay type: functional; settings: read-out: GI; how it was run: as §3
[22] = system: A549; assay: Anticancer activity against human A549 cells assessed as cell growth inhibition at 40 ug/ml by MTT assay; assay type: functional; settings: read-out: GI; how it was run: as §3
[23] = system: A549; assay: Anticancer activity against human A549 cells assessed as cell growth inhibition at 50 ug/ml by MTT assay; assay type: functional; settings: read-out: GI; how it was run: as §3
[24] = system: Shigella flexneri; assay: Antimicrobial activity against Shigella flexneri MTCC 1457 assessed as absence of visible growth after 24 hrs
[25] = system: Klebsiella pneumoniae; assay: Antimicrobial activity against Klebsiella pneumonia MTCC 109 assessed as absence of visible growth after 24 hrs
[26] = system: Staphylococcus epidermidis; assay: Antimicrobial activity against Staphylococcus epidermidis MTCC 3615 assessed as absence of visible growth after 24 hrs
[27] = system: Staphylococcus epidermidis; assay: Antimicrobial activity against Staphylococcus epidermidis MTCC 3615 assessed as absence of visible growth after 48 to 72 hrs; assay type: functional
[28] = system: Klebsiella pneumoniae; assay: Antimicrobial activity against Klebsiella pneumonia MTCC 109 assessed as absence of visible growth after 48 to 72 hrs; assay type: functional
[29] = system: Proteus vulgaris; assay: Antimicrobial activity against Proteus vulgaris MTCC 1771 assessed as absence of visible growth after 24 hrs
[30] = system: Staphylococcus aureus; assay: Antimicrobial activity against Staphylococcus aureus MTCC 96 assessed as absence of visible growth after 24 hrs
[31] = system: Shigella flexneri; assay: Antimicrobial activity against Shigella flexneri MTCC 1457 assessed as absence of visible growth after 48 to 72 hrs; assay type: functional

SMILES	inhibition zone (IZ) [1] [mm]	inhibition zone (IZ) [2] [mm]	inhibition zone (IZ) [3] [mm]	inhibition zone (IZ) [4] [mm]	inhibition zone (IZ) [5] [mm]	inhibition zone (IZ) [6] [mm]	inhibition zone (IZ) [7] [mm]	inhibition zone (IZ) [8] [mm]	inhibition zone (IZ) [9] [mm]	inhibition zone (IZ) [10] [mm]	inhibition zone (IZ) [11] [mm]	MIC [12] [µg/mL]	MIC [13] [µg/mL]	MIC [14] [µg/mL]	MIC [15] [µg/mL]	MIC [16] [µg/mL]	MIC [17] [µg/mL]	inhibition of growth at 5 µg/mL [18] [%]	inhibition of growth at 10 µg/mL [19] [%]	MIC [24] [µg/mL]	also measured
N#CC1=C(N)C2(C(=O)c3ccccc3C2=O)[C@@H](c2ccc(Cl)cc2)[C@@H]2CCCCC=C12 (relative stereo)	17	13	21	21	18	18	17	23	22	13	12	250 (≈ 583 µM)	62.5 (≈ 146 µM)	62.5 (≈ 146 µM)	125 (≈ 291 µM)	125 (≈ 291 µM)	62.5 (≈ 146 µM)	12.1	28.1	62.5 (≈ 146 µM)	inhibition of growth at 20 µg/mL [20]: 47.5%; inhibition of growth at 30 µg/mL [21]: 56.2%; inhibition of growth at 40 µg/mL [22]: 62.4%; inhibition of growth at 50 µg/mL [23]: 78.8%; MIC [25]: 125 µg/mL (≈ 291 µM); MIC [26]: 125 µg/mL (≈ 291 µM)
N#CC1=C(N)[C@]2(C(=O)Nc3ccccc32)[C@@H](c2cccc3ccccc23)[C@@H]2CCCC=C12	15			10	18	14	16		12		9			250 (≈ 599 µM)	125 (≈ 299 µM)	250 (≈ 599 µM)				500 (≈ 1200 µM)	inhibition [2]: inactive; inhibition [3]: inactive; inhibition [8]: inactive; inhibition [10]: inactive; MIC [27]: 125 µg/mL (≈ 299 µM); inhibition [13]: inactive; MIC [28]: 125 µg/mL (≈ 299 µM); inhibition [29]: inactive; inhibition [30]: inactive
N#CC1=C(N)[C@]2(C(=O)Nc3ccccc32)[C@@H](c2cccs2)[C@@H]2CCCC=C12	19	13	21	15	17	15	16	23	25	10	12	250 (≈ 669 µM)	62.5 (≈ 167 µM)	250 (≈ 669 µM)	125 (≈ 335 µM)	250 (≈ 669 µM)	62.5 (≈ 167 µM)	25.7	45.8	62.5 (≈ 167 µM)	MIC [27]: 125 µg/mL (≈ 335 µM); MIC [28]: 125 µg/mL (≈ 335 µM); inhibition of growth at 20 µg/mL [20]: 62.4%; inhibition of growth at 30 µg/mL [21]: 67.8%; inhibition of growth at 40 µg/mL [22]: 75.9%; inhibition of growth at 50 µg/mL [23]: 83.9%
N#CC1=C(N)[C@]2(C(=O)Nc3ccccc32)[C@@H](c2ccc(Cl)cc2)[C@@H]2CCCC=C12	13			9	10	12	16	17	10	9	11			1000 (≈ 2490 µM)	250 (≈ 622 µM)	250 (≈ 622 µM)	125 (≈ 311 µM)			250 (≈ 622 µM)	inhibition [2]: inactive; inhibition [3]: inactive; MIC [27]: 250 µg/mL (≈ 622 µM); inhibition [13]: inactive; inhibition [30]: inactive; MIC [25]: 125 µg/mL (≈ 311 µM)
Cc1ccc([C@H]2[C@@H]3CCCCC=C3C(C#N)=C(N)C23C(=O)c2ccccc2C3=O)cc1 (relative stereo)	16	13	17	10	18	19	20	22	23	10	10	250 (≈ 612 µM)	125 (≈ 306 µM)	250 (≈ 612 µM)	125 (≈ 306 µM)	125 (≈ 306 µM)	62.5 (≈ 153 µM)	3.7	10.5		MIC [31]: 62.5 µg/mL (≈ 153 µM); inhibition of growth at 20 µg/mL [20]: 18.6%; inhibition of growth at 30 µg/mL [21]: 30.8%; inhibition of growth at 40 µg/mL [22]: 46.6%; inhibition of growth at 50 µg/mL [23]: 59.6%; MIC [25]: 62.5 µg/mL (≈ 153 µM); MIC [26]: 250 µg/mL (≈ 612 µM)
